# ChEMBL document CHEMBL2176880 (J Med Chem, 2012)
# Calls of active or inactive are those of the source.
# What was measured:
# Cavia porcellus = assay: Cardiotoxicity in anesthetized guinea pig assessed as proarrhythmic potency; assay type: toxicity, organism-based; conditions: in vivo
# TK6 [1] = assay: Genotoxicity in human TK6 cells in absence of rat liver S9 fraction up to 150 ug/ml; assay type: toxicity, cell-based
# In short: (§1)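 In vitro micronucleus test in human lymphoblastoid TK6 cells, with or without metabolic activation by rat liver S9, tested up to 150 μg/mL.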
# TK6 [2] = assay: Genotoxicity in human TK6 cells in presence of rat liver S9 fraction up to 150 ug/ml; assay type: toxicity, cell-based; in short: as §1
# Salmonella typhimurium = assay: Mutagenicity in Salmonella typhimurium TA98 up to […]; assay type: toxicity, organism-based; conditions: salmonella enterica subsp. enterica serovar typhimurium
# Canis familiaris = assay: Cardiotoxicity in anesthetized dog assessed as proarrhythmic potency; assay type: toxicity, organism-based, Canis lupus familiaris; conditions: in vivo
# [3] = Cardiotoxicity assessed as proarrhythmic potency in rabbit Purkinje fibers; assay type: toxicity, tissue-based, Oryctolagus cuniculus, Purkinje fiber
# Rattus norvegicus [4] = assay: Inhibition of REM sleep state in po dosed Sprague-Dawley rat sleep-wake EEG paradigm model; assay type: functional; conditions: read-out: MED
# [5] = Oral bioavailability in dog rat at […]; assay type: ADME, organism-based, Canis lupus familiaris; conditions: in vivo
# [6] = Cmax in dog rat at 1 mg/kg, iv or […], po; assay type: ADME, organism-based, Canis lupus familiaris; conditions: in vivo
# [7] = AUC (0 to infinity) in dog rat at 1 mg/kg, iv or […], po; assay type: ADME, organism-based, Canis lupus familiaris; conditions: plasma
# [8] = Tmax in dog rat at 1 mg/kg, iv or […], po; assay type: ADME, organism-based, Canis lupus familiaris; conditions: in vivo
# [9] = Half life in dog rat at 1 mg/kg, iv or […], po; assay type: ADME, organism-based, Canis lupus familiaris; conditions: in vivo
# [10] = Volume of distribution at steady state in dog rat at 1 mg/kg, iv or […], po; assay type: ADME, organism-based, Canis lupus familiaris; conditions: in vivo, read-out: Vdss
# MDR1 [11] = assay: Apparent permeability from basolateral to apical side in MDR1 expressing pig LLC-PK1 cells; assay type: ADME, cell-based, Sus scrofa
# Cytochrome P450 2C19 = Cytochrome P450 2C19 (Homo sapiens, UniProt P33261); assay: Inhibition of CYP2C19; assay type: ADME
# Sequence of Cytochrome P450 2C19 (P33261 whole entry): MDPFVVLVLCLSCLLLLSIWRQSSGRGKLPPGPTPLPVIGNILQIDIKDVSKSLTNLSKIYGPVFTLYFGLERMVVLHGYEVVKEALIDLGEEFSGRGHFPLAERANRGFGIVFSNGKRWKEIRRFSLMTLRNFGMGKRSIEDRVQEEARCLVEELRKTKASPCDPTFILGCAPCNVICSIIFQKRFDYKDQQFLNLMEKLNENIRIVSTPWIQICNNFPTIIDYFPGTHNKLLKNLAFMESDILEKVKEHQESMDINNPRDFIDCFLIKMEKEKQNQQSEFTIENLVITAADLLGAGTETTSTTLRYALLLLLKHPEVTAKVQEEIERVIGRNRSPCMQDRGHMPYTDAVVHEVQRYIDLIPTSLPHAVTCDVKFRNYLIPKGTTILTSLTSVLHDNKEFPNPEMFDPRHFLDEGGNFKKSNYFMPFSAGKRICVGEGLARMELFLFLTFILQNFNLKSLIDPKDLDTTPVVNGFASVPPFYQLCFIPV
# [12] = Protein binding in rat plasma; assay type: ADME, cell-free; conditions: read-out: PPB (converted)
# [13] = Protein binding in human plasma; assay type: ADME, cell-free; conditions: read-out: PPB (converted)
# Cytochrome P450 1A2 = target: T1, Cytochrome P450 1A2 (Homo sapiens, UniProt P05177); assay: Inhibition of CYP1A2; assay type: ADME
# T1 sequence (P05177 whole entry): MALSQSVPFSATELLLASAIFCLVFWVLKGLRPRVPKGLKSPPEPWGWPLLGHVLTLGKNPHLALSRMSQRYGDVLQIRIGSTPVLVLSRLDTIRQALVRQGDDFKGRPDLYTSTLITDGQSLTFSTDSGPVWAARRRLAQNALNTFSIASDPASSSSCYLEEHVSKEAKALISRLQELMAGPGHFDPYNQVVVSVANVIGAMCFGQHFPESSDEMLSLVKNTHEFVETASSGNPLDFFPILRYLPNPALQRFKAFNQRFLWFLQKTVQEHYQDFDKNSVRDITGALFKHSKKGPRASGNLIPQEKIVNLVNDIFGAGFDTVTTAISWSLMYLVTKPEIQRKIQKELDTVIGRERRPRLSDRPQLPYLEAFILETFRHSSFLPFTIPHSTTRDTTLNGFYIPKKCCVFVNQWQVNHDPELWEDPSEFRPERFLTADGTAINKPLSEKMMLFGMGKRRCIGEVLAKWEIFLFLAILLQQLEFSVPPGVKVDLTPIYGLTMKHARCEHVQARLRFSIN
# [14] = Dissociation constant, pKa of the compound; assay type: physicochemical
# Mus musculus [15] = assay: Antipsychotic activity in subcutaneously dosed NMRI mouse assessed as efficacy free concentration causing reversal of PCP-induced hyperlocomotion; assay type: functional
# Mus musculus [16] = assay: Antipsychotic activity in subcutaneously dosed NMRI mouse assessed as reversal of PCP-induced hyperlocomotion; assay type: functional
# In short: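 Nonhabituated mice given vehicle or test compound sc, then immediately challenged with PCP (5.0 mg/kg, sc) or vehicle and placed singly in open fields for 30 min. Distance travelled measured by video tracking. Responder criterion: total distance < 5500 counts.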
# Rattus norvegicus [17] = assay: Inhibition of REM sleep state in Sprague-Dawley rat sleep-wake EEG paradigm model assessed as efficacy free concentration at 3 mg/kg, po; assay type: functional
# Rattus norvegicus [18] = assay: Effect on sleep-wake stages in Sprague-Dawley rat sleep-wake EEG paradigm model assessed as induction of sleep fragmentation at 3 mg/kg, po; assay type: organism-based; design: dose 3 mg/kg, route oral; conditions: in vivo
# In short: (§2)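 Male Sprague−Dawley rats (250−300 g) chronically implanted with EEG, EMG and EOG electrodes; n = 8 per group. A 20 h recording after oral saline was followed by a 20 h recording at the same circadian time after oral vehicle (20% CD + 2H2T) or compound (3 mg/kg), starting at 13:30 in the lights-on period. 2 s epochs scored into sleep−wake stages; REM onset latency and state transitions determined. Wilcoxon−Mann−Whitney tests against vehicle.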
# Rattus norvegicus [19] = assay: Prolongation of REM sleep onset latency in Sprague-Dawley rat sleep-wake EEG paradigm model at 3 mg/kg, po; assay type: functional, organism-based; design: dose 3 mg/kg; in short: as §2
# Rattus norvegicus [20] = assay: Effect on sleep-wake stages in Sprague-Dawley rat sleep-wake EEG paradigm model at 3 mg/kg, po; assay type: ADME, organism-based; design: dose 3 mg/kg, route oral; conditions: in vivo; in short: as §2
# Rattus norvegicus [21] = assay: Inhibition of REM sleep state in Sprague-Dawley rat sleep-wake EEG paradigm model at 3 mg/kg, po; assay type: functional, organism-based; design: dose 3 mg/kg; in short: as §2
# [22] = Oral bioavailability in Sprague-Dawley rat at 10 mg/kg; assay type: ADME, organism-based; conditions: in vivo
# [23] = Cmax in Sprague-Dawley rat at […], iv or 10 mg/kg, po; assay type: ADME, organism-based; conditions: in vivo
# [24] = AUC (0 to infinity) in Sprague-Dawley rat at 10 mg/kg, po; assay type: ADME, organism-based; design: time infinity, dose 10 mg/kg, route oral; conditions: plasma
# [25] = Tmax in Sprague-Dawley rat at […], iv or 10 mg/kg, po; assay type: ADME, organism-based; conditions: in vivo
# [26] = Volume of distribution at steady state in Sprague-Dawley rat at […], iv or 10 mg/kg, po; assay type: ADME, organism-based; conditions: in vivo, read-out: Vdss
# [27] = Half life in Sprague-Dawley rat at […], iv; assay type: ADME, organism-based; design: dose 2.5 mg/kg, route intravenous; conditions: in vivo
# [28] = Clearance in Sprague-Dawley rat at […], iv; assay type: ADME, organism-based; design: dose 2.5 mg/kg, route intravenous; conditions: in vivo
# [29] = Ratio of drug level in brain to plasma in Swiss mouse at 10 mg/kg, sc administered as single dose measured 1 hr post dose; assay type: ADME, organism-based; design: dose 10 mg/kg, route subcutaneous; conditions: read-out: BPR
# In short: (§3)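 Swiss mice given a single 10 mg/kg sc dose at 1 mg/mL in 20% HP-β-CD + HCl solution, pH 4. Brain and plasma levels taken 1 h post dose. Values are geometric means of at least two runs.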
# [30] = Drug level in Swiss mouse brain at 10 mg/kg, sc administered as single dose measured 1 hr post dose; assay type: ADME, organism-based; design: dose 10 mg/kg, route subcutaneous; conditions: read-out: Drug uptake; in short: as §3
# [31] = Plasma concentration in Swiss mouse at 10 mg/kg, sc administered as single dose measured 1 hr post dose; assay type: ADME, organism-based; design: dose 10 mg/kg, route subcutaneous; in short: as §3
# [32] = Drug metabolism in mouse liver microsomes at 5 uM after 15 mins; assay type: ADME, Microsome; conditions: read-out: Drug metabolism
# [33] = Drug metabolism in human liver microsomes at 5 uM after 15 mins; assay type: ADME, Microsome; conditions: read-out: Drug metabolism
# In short: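 Compound at 5 μM incubated 15 min with human liver microsomes; read-out is % of compound metabolized. Values are the mean of at least two experiments.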
# Cytochrome P450 2C9 = Cytochrome P450 2C9 (Homo sapiens, UniProt P11712); assay: Inhibition of CYP2C9; assay type: ADME
# Sequence of Cytochrome P450 2C9 (P11712 whole entry): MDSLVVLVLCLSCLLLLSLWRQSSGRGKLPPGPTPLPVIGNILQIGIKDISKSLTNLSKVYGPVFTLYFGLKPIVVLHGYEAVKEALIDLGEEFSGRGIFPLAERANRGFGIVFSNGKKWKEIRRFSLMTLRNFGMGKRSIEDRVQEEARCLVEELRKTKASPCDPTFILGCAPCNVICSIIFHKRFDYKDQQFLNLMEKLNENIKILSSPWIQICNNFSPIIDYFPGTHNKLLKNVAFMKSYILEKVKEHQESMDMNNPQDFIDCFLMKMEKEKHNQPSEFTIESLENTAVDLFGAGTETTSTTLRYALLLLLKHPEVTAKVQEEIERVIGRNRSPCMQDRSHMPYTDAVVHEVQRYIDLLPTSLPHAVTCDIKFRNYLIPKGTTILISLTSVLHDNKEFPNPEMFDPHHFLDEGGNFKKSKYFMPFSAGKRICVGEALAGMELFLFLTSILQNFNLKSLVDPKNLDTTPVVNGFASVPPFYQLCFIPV
# Cytochrome P450 3A4 = Cytochrome P450 3A4 (Homo sapiens, UniProt P08684); assay: Inhibition of CYP3A4; assay type: ADME
# Sequence of Cytochrome P450 3A4 (P08684 whole entry): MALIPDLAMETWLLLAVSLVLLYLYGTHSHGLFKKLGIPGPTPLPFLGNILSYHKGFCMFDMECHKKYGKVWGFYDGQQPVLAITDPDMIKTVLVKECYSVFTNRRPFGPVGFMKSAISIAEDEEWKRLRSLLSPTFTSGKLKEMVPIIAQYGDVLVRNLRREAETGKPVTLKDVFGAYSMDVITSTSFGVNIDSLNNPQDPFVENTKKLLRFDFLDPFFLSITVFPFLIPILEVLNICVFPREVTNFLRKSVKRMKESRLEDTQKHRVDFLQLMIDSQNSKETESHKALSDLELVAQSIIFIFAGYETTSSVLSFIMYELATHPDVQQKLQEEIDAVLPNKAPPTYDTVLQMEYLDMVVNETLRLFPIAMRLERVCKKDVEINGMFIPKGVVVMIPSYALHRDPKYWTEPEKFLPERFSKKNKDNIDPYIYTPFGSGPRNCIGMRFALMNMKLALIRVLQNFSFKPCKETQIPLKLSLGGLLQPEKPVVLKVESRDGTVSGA
# MDR1 [34] = assay: Apparent permeability from apical to basolateral side in MDR1 expressing pig LLC-PK1 cells; assay type: ADME, cell-based, Sus scrofa
# [35] = Clearance in dog rat at 1 mg/kg, iv or […], po; assay type: ADME, organism-based, Canis lupus familiaris; conditions: in vivo
# Cytochrome P450 2D6 = Cytochrome P450 2D6 (Homo sapiens, UniProt P10635); assay: Inhibition of CYP2D6; assay type: ADME
# Sequence of Cytochrome P450 2D6 (P10635 whole entry): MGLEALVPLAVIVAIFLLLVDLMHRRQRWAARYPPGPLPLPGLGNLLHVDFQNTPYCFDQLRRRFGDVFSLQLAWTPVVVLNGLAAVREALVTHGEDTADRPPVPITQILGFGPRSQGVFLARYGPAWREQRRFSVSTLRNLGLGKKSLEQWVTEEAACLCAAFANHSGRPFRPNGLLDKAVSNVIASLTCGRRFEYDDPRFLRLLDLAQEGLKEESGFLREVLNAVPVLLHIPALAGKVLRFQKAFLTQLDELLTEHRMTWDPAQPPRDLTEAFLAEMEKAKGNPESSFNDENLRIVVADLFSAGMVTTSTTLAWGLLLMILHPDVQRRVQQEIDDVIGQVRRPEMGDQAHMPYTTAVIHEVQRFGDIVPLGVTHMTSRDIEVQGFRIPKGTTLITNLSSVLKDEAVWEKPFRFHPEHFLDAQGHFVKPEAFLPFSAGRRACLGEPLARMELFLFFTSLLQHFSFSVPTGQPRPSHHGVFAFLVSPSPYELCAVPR
# [36] = Lipophilicity, log P of the compound at pH 7; conditions: buffer
smiles,measurement,setting,value
FC(F)(F)c1c(N2CCC(c3ccccc3)CC2)ccn2c(CC3CC3)nnc12,NOAEL,Cavia porcellus,9000 ng/mL
same,Activity,TK6 [1],Non-toxic
same,Activity,TK6 [2],Non-toxic
same,Activity,Salmonella typhimurium,Non-toxic
same,NOAEL,Canis familiaris,6625 ng/mL
same,NOAEL,[3],0.075 µM
same,minimal effective dose,Rattus norvegicus [4],3 mg/kg
same,bioavailability,[5],18%
same,Cmax,[6],218 ng/mL
same,AUC(0-inf),[7],531 ng·h/mL
same,Tmax,[8],30 min
same,half-life,[9],48 min
same,Vd,[10],1.3 L/kg
same,Papp B→A,MDR1 [11],6 ×10⁻⁶ cm/s
same,IC50,Cytochrome P450 2C19,20 µM
same,fraction unbound,[12],0.0035
same,fraction unbound,[13],0.0018
same,IC50,Cytochrome P450 1A2,> 30 µM
same,pKa,[14],4.1
same,INH,Mus musculus [15],2.6 ng/mL
same,Activity,Mus musculus [16],Dose-dependent effect
same,ED50,Mus musculus [16]; sc,5.4 mg/kg
same,INH,Rattus norvegicus [17],0.14 ng/mL
same,Activity,Rattus norvegicus [18],Non-toxic
same,Activity,Rattus norvegicus [19],Active
same,Activity,Rattus norvegicus [20],Non-toxic
same,inhibition,Rattus norvegicus [21],Active
same,bioavailability,[22],36%
same,Cmax,[23],482 ng/mL
same,AUC(0-inf),[24],1800 ng·h/mL
same,Tmax,[25],30 min
same,Vd,[26],1.4 L/kg
same,half-life,[27],162 min
same,clearance,[28],35 mL/min/kg
same,Kp at 1 h,[29],1.4
same,concentration at 1 h,[30],849 ng/mL
same,concentration at 1 h,[31],671 ng/mL
same,"metabolised at […], 5 µM",[32],25%
same,"metabolised at […], 5 µM",[33],23%
same,IC50,Cytochrome P450 2C9,11 µM
same,IC50,Cytochrome P450 3A4,> 30 µM
same,Papp A→B,MDR1 [34],12 ×10⁻⁶ cm/s
same,clearance,[35],29 mL/min/kg
same,IC50,Cytochrome P450 2D6,> 30 µM
same,logD,[36],4.4
